HSF1 activator: HSF-1 activators, primary screen, NIH3T3-HGL cells, MG132 stress, luminescence, single point. NIH3T3-HGL HSF-1 luciferase reporter, 8 h; 100% = twice DMSO control signal. activation, % at 9 µM. hit rate 1.7% among 300,000. AID 504408, 2011;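 active means mean replicate activation of at least 50% with a set share of replicates each reaching 50%; inconclusive means only one of those two conditions met; inactive means mean below 50% and too few replicates reaching it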;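 further: 0% = median of the neutral control wells and 100% = twice that signal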
L major viab: Leishmania major promastigote growth inhibition, primary screen. Leishmania major promastigotes, resazurin fluorescence viability. inhibition, % at 10 µM. hit rate 9% among 200,000. AID 1063, 2008; in the data active means inhibition above about 50%;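 further: promastigotes grown with compound for 44 hours at 28 °C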
HSF1 inhib: HSF1 inhibitors in luciferase reporter cells, primary screen, cell-based, NIH3T3, luminescence. NIH3T3-HGL HSE-luciferase, MG132-induced, luminescence 8 h; active compounds read low. activity change, negative = inhibition, % at 7.5 µM (by protocol). hit rate 0.77% among 300,000;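 active means more than half of replicate wells show activity change below -50%, luminescence cut by over half; inconclusive means some wells, but at most half, below -50%; inactive means no replicate well below -50%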;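 further: luciferase reports HSF-1 transcriptional activity via heat shock element; 0% = median of DMSO wells and -100% = zero luminescence signal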
Hsp70 activator: Hsp70 transcriptional activators, primary screen, cell-based, HeLa, Hsp70 promoter luciferase, luminescence, 10 µM; HeLa Hsp70 promoter luciferase reporter; scaled: vehicle 0, proteasome-inhibitor control 100%; activation, % at 10 µM; hit rate 0.04% among 200,000;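 active means activation above the mean across all tested compounds plus 3 SD, cutoff set per campaign, cut at about 5.5% in these data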;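 further: 100% = MG132 at 30 µM as the positive control and 0% = DMSO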
T cruzi repl: inhibitors of intracellular T. cruzi growth, primary screen, luminescence, NIH3T3 host cells; hit rate 1.4% among 300,000; inhibition, % (no concentration beside the values); T. cruzi beta-gal in NIH3T3, 90 h;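 active means mean inhibition across valid replicates above about 55%, limit read from the data; inconclusive means mean below that limit but half or more replicates reach it; inactive means mean below it, under half of replicates reach it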;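 further: signal also drops with host cell toxicity which is not excluded here; 0% = plate median of DMSO wells and 100% = zero luminescence signal; higher percent means less beta-gal luminescence so fewer parasites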
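Assay system: NIH/3T3 host cells with β-galactosidase reporter T. cruzi; input: 5,000 host fibroblasts per well; compound: single 50 nL compound addition per well in DMSO; timing: ≥90 h infection period, 3 h prior cell attachment; measured by: GalScreen β-gal luminescence, detergent lysis, 60 min; evaluation: percent inhibition of parasite-derived β-gal signal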
Active calls of the source: *; ? = inconclusive; nt = no result given. Shown is part of a subset that was picked to be rich in hits.

SMILES	HSF1 activator	L major viab	HSF1 inhib	Hsp70 activator	T cruzi repl
O=C(OCn1ncc(Br)c(Br)c1=O)c1ccc(F)cc1	-95	100*	-94*	3	51
CCCCOc1ccc(/C=N/Nc2cc(N3CCOCC3)nc(C)n2)cc1	-3	nt	-8	nt	56*
CC(CN1CCOCC1)OC(=O)/C=C/c1ccccc1 (centres undefined)	2	-3	6	0	-16
CCOc1cc(NC(=O)c2ccco2)c(OCC)cc1NC(=O)Cc1cccc(OC)c1	7	63*	-5	0	28
CCNC(=S)NC1CC2CCCC(C1)N2Cc1ccco1 (centres undefined)	-27	-5	-16	0	-19
CC(C)Nc1ccc(Nc2ccnc3cc4ccccc4cc23)cc1	1	nt	6	nt	58*
COc1ccc(CNC(=O)c2cc3c(=O)n4cccc(C)c4nc3n(CC3CCCO3)c2=N)cc1 (centres undefined)	10	nt	9	nt	28
Nc1c(C(=O)NCCc2ccccc2)sc2nc(N3CCOCC3)c3c(c12)CCCC3	-8	15	-3	0	44
OC(CN1CCN(Cc2ccc3c(c2)OCO3)CC1)c1c[nH]c2ccccc12 (centres undefined)	-18	91*	-6	0	26
Clc1ccc(Nc2nc(-c3ccncc3)cs2)cc1	18	-1	5	0	57*
Cc1cc(C)n(C(=O)c2ccc([N+](=O)[O-])cc2Cl)n1	-18	nt	0	nt	-4
O=C(O)CSc1nnc(-c2cccc(S(=O)(=O)N3CCOCC3)c2)n1-c1cccc(Cl)c1	-13	nt	-7	nt	6
Nc1nnn(CC(=O)N/N=C/C=C/c2ccccc2)n1	22	nt	8	nt	-1
O=C(CC(c1ccccc1)c1cc(Cl)ccc1O)NCCCN1CCOCC1 (centres undefined)	-18	nt	3	nt	-21
CC1=C(/C=C/C(C)=N\NC(=O)c2ccncc2)C(C)(C)CCC1	11	81*	-5	0	12
CCOC(=O)N1CCC(N(CCOC)C(=S)Nc2cccc(SC)c2)CC1	-7	65*	2	0	6
O=C(NNC(=O)c1ccc(F)cc1)C(=O)N1CCCCC1	12	95*	-7	0	-6
CCCC(=O)Nc1nc2ccc(OC)cc2s1	43	1	19	0	5
COc1ccc2cc(C(=O)C3CCCN(C(=O)c4cncs4)C3)ccc2c1 (centres undefined)	-8	nt	9	nt	26
O=C(Nc1nc2ccc(S(=O)(=O)N3CCCC3)cc2s1)C1CCCCC1	-10	5	-17	0	-3
O=C(c1ccc(Cl)cc1)C(CN1CCCC1)c1ccccc1 (centres undefined)	23	nt	2	nt	36
O=C(CSc1nccc(=O)[nH]1)Nc1ccc(F)c([N+](=O)[O-])c1	9	51*	-5	0	11
O=C(c1ccco1)N1CCN(CC(O)COc2ccc(Br)cc2)CC1 (centres undefined)	7	nt	-6	nt	-8
CCN1C(=O)c2cccc3c(S(=O)(=O)NCCc4c[nH]c5ccccc45)ccc1c23	12	99*	9	1	-43
O=C(O)COCC(=O)NCc1csc2ccccc12	-9	nt	-3	nt	-15
SMILES	HSF1 activator	L major viab	HSF1 inhib	Hsp70 activator	T cruzi repl
CC(OC(=O)CCCNC(=O)c1ccc(Cl)cc1)C(=O)N(C)Cc1ccccc1 (centres undefined)	-5	nt	0	nt	3
CCN1CCCc2cc(CN(CCN3CCOCC3)C(=S)Nc3ccccc3C)ccc21	-3	-2	-1	0	35
O=C(Nc1cnn(C23CC4CC(CC(C4)C2)C3)c1)c1cc(-c2ccccc2)on1	-11	-1	2	0	61*
O=C(Oc1ccccc1)N1CCN(C(=O)c2ccco2)CC1	0	nt	4	nt	-9
O=C(NCCCN1CCOCC1)c1ccc(CSCc2cccc(Cl)c2)o1	-4	71*	1	0	11
O=[N+]([O-])c1ccccc1OCCCN1CCc2ccccc2C1	-16	nt	-12	nt	18
Clc1ccc(SCCCCN2CCNCC2)cc1	9	100*	7	0	32
O=C(c1ccccc1)N1CCN(C(=S)NCCc2ccccc2)CC1	8	53*	-1	0	0
Cc1ccc2c(Cn3ccnc3)cc(=O)oc2c1C	-11	nt	-6	nt	1
Cc1nn(-c2ccccc2)c(C)c1/C=N/NC(=O)c1cc(-c2cccc3ccccc23)n[nH]1	19	31	-3	0	39
Cc1cccc(NC(=O)c2ccc([N+](=O)[O-])s2)n1	24	nt	17	nt	65*
CC1CC(C)CN(CCOc2ccc(Br)cc2)C1 (centres undefined)	0	82*	-2	0	23
Cc1cc(OCc2cccc(Cl)c2)c(C)cc1CN1CCOCC1	38	81*	29	0	52
CN(C)c1ccc(C(=S)Nc2ccccc2)cc1	-85	-9	-82*	0	-5
CC(=O)Nc1ccc(/C(C)=N/Nc2nc(Nc3ccccc3)nc(N3CCOCC3)n2)cc1	2	-3	7	0	67*
Clc1ccc(OCCCN2CCc3ccccc3C2)c(Br)c1	-7	nt	-11	nt	32
Cc1ccc(C(C)C)c(OCc2ccc(C(=O)N/N=C/c3ccc(C(=O)O)cc3)cc2)c1	-13	nt	-11	nt	-9
Cc1nc2ccccn2c1C(=O)N=Nc1c(O)n(CCC(C)C)c2ccccc12	-1	67*	-2	0	50
O=C(NC(=S)Nc1ccc(Cc2ccncc2)cc1)c1ccc(F)cc1	-3	-1	-2	0	12
COc1ccc2c(c1)C(=O)N(Cc1ccccc1)C(=O)C2(C)C	3	nt	4	nt	20
O=C(/C=C/c1ccc(S(=O)(=O)NCc2ccco2)cc1)NCc1ccccc1Cl	16	15	4	0	3
CCCCNC(=O)C1CCN(Cc2ccc(OCc3ccccc3)cc2)CC1	14	82*	18	0	23
Cc1ccc(N2C(=O)c3cccc4c(Oc5ccccc5[N+](=O)[O-])ccc(c34)C2=O)c(C)c1	-4	97*	-4	1	45
CN(CC(=O)OCC(=O)NCc1ccccc1)S(=O)(=O)c1ccc(Cl)cc1	-14	-3	-5	0	-9
CCOC(=O)CC(NC(=O)C1c2ccccc2Oc2ccccc21)c1ccccc1Cl (centres undefined)	102*	19	49	0	31
C=CC1=C2C=C(C3CC3)N(CCCN(CC)CC)C=C2C(=O)C(C)(OC(=O)c2ccco2)C1=O (centres undefined)	-4	nt	0	nt	-16

Screening results from PubChem.
